Where “and” joins values, the source holds several entries; their conditions need not be identical. Identical values can stand only once.
Key:
Format in all cases: biochemical
[1] = target: T1, eEF-2K (Homo sapiens, UniProt O00418); test: ADP binding to eEF-2K
[2] = target: T1, eEF-2K; test: recovery experiments after 50-fold dilution, loss of E•I*
[3] = target: T1, eEF-2K; test: eEF-2K kinase assay, dose response; details: 100 μM ATP
[4] = target: eEF-2K Y236F (Homo sapiens, UniProt O00418, Y236F); test: kinase dose response and recovery assays with the Y236F mutant
[5] = target: eEF-2K C146S (Homo sapiens, UniProt O00418, C146S); test: kinase dose response and recovery assays with the C146S mutant
[6] = target: eEF-2K C146A (Homo sapiens, UniProt O00418, C146A); test: kinase dose response and recovery assays with the C146A mutant
[7] = target: T1, eEF-2K; test: time dependent inhibition
How it was run: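 eEF-2K (100 nM) incubated with test compound (0–500 μM) for 0–120 min in 25 mM HEPES pH 7.5, BSA, DTT, 5% DMSO. ADP protection used 0/250 μM compound ± 4 mM ADP; glutathione used 2.5 mM for 1 h. Diluted 50-fold into 30 °C assay buffer (150 μM CaCl2, 1 μM calmodulin, 50 μM peptide), started with 100 μM [γ-32P]ATP, read by P81 counting. E•I* formation fitted exponentially or globally for Kd, k2.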

[8] = 1 mM, 1 hour incubation, rapidly diluted

Which Ki [1] does the source give for `Nc1ncnc2c1ncn2[C@@H]1O[C@H](COP(=O)(O)OP(=O)(O)O)[C@@H](O)[C@H]1O` [ADP] here?
The Ki was roughly 1000 µM.

With `N#CC1=C(N)SC(N)=C(C#N)C1c1ccccc1F` [DFTD, 2,6-diamino-4-(2-fluorophenyl)-4H-thiopyran-3,5-dicarbonitrile] as the compound, how does the “k-2 (disappearance of E•I*)” value ([2]; 250 μM, 1 hour incubation, 50-fold dilution, first order fit) read?
Its value is 0.0006 s⁻¹.

And the “recovery of enzyme activity after dilution” value (from here on “recovery of enzyme activity”) ([2]; wild type, 1 mM, 1 hour incubation, rapidly diluted)?
The value was “slow recovery of activity”.

What about the IC50 ([3]; apparent IC50, 10 minute incubation) of the same compound?
The IC50 was 110 µM.

And the IC50 [4]?
Its IC50 is 105 µM.

And the “recovery of enzyme activity” value [4, 8]?
Its value is “slow recovery of activity”.

And the IC50 [5]?
The IC50 was 655 µM.

What about the time-dependence of inhibition [5] of the same compound?
The time-dependence of inhibition was “no time-dependence”.

And the “recovery of enzyme activity” value [5, 8]?
The value was “maximal activity was attained immediately”.

What about the IC50 [6] of the same compound?
Its IC50 is 890 µM.

And the time-dependence of inhibition [6]?
Its time-dependence of inhibition is “no time-dependence”.

And the “recovery of enzyme activity” value [6, 8]?
Its value is “maximal activity was attained immediately”.

What about the Kd [7] of the same compound?
Its Kd is 140 µM.

What about the “kobs for the formation of the E•I* complex” value ([7]; DFTD 250 μM in the absence of ADP) of the same compound?
Its value is 0.0015 ± 0.0003 s⁻¹.

And the “kobs for the formation of the E•I* complex” value ([7]; DFTD 250 μM in the presence of ADP (4 mM))?
Its value is 0.0002 ± 0.00003 s⁻¹.

And the “effect of glutathione on the inactivation or the reversibility rate” value ([7]; DFTD 250 μM pre-incubated with 2.5 mM glutathione for 1 hour)?
The value was “no significant effect”.

What about the “enzyme covalently bound at saturation” value ([7]; at saturation) of the same compound?
Its value is “approximately 75%”.

And the “slow equilibrium on the enzyme (=k2/k-2)” value ([7]; global fit of Figures 2B and 2C)?
Its value is 2.8.

What about the “k2 (inactivation step)” value ([7]; global fit of time-dependent and recovery experiments, KinTek Global Explorer) of the same compound?
The value was 0.0017 s⁻¹.

Which “kobs for the loss of the E•I* complex (recovery of activity)” value ([2]; MDP 500 μM, 60 min, diluted 50-fold) does the source give for `COc1cccc(C2C(C#N)C(=O)NC(=O)C2C#N)c1` (stereo not shown) [MDP, 4-(3-methoxyphenyl)-2,6-dioxo-3,5-piperidinedicarbonitrile] here?
Its value is 0.00056 s⁻¹ and 0.00056 ± 0.00003 s⁻¹.

What about the “h (hill coefficient)” value ([3]; 60 minutes preincubation) of the same compound?
Its value is 0.93 ± 0.01.

What about the “kobs for the formation of E•I* complex” value ([7]; MDP 500 μM) of the same compound?
The value was 0.0031 ± 0.0002 s⁻¹.
